ChEMBL document CHEMBL4184148 (Bioorg Med Chem Lett, 2017)

Columns and labels:
[1] = biological target: Bromodomain-containing protein 4 (Homo sapiens, UniProt O60885); test: Inhibition of BRD4 (unknown origin) by AlphaScreen assay
[2] = biological target: Activin receptor type-1 (Homo sapiens) (UniProt Q04771); test: Binding affinity to wild-type human ACVR1 (C188 to C509 residues) expressed in Escherichia coli BL21 at 1 uM by Kinomescan method relative to control
[3] = biological target: Activin receptor type-1-like (Homo sapiens) (UniProt P37023); test: Binding affinity to wild-type human ACVRL1 (L164 to Q503 residues) expressed in Escherichia coli BL21 at 1 uM by Kinomescan method relative to control
[4] = biological target: Atypical kinase COQ8A, mitochondrial (Homo sapiens) (UniProt Q8NI60); test: Binding affinity to wild-type human […] ADCK3 (M280 to Q647 residues) expressed in Escherichia coli BL21 at 1 uM by Kinomescan method relative to control
[5] = biological target: ALK tyrosine kinase receptor (Homo sapiens) (UniProt Q9UM73); test: Binding affinity to wild-type human partial length ALK (I1088 to E1409 residues) expressed in HEK293 cells at 1 uM by Kinomescan method relative to control; format: cell-based
[6] = biological target: BMP-2-inducible protein kinase (Homo sapiens) (UniProt Q9NSY1); test: Binding affinity to wild-type human partial length BIKE (S34 to N329 residues) expressed in Escherichia coli BL21 at 1 uM by Kinomescan method relative to control
[7] = biological target: Calcium/calmodulin-dependent protein kinase type II subunit gamma (Homo sapiens) (UniProt Q13555); test: Binding affinity to wild-type human partial length CAMK2G (R9 to A303 residues) expressed in Escherichia coli BL21 at 1 uM by Kinomescan method relative to control
[8] = biological target: Cyclin-dependent kinase 4 (Homo sapiens) (UniProt P11802); test: Binding affinity to wild-type human full length CDK4 (M1 to E303 residues) expressed in HEK293 cells at 1 uM by Kinomescan method relative to control; format: cell-based
[9] = biological target: Macrophage colony-stimulating factor 1 receptor (Homo sapiens) (UniProt P07333); test: Binding affinity to wild-type human partial length autoinhibited CSF1R (Y538 to S939 residues) expressed in HEK293 cells at 1 uM by Kinomescan method relative to control; format: cell-based; set-up: scale not given: the % may be the effect or the level left
[10] = biological target: Ephrin type-B receptor 1 (Homo sapiens) (UniProt P54762); test: Binding affinity to wild-type human partial length EPHB1 (P589 to T911 residues) expressed in Escherichia coli BL21 at 1 uM by Kinomescan method relative to control
[11] = biological target: Receptor tyrosine-protein kinase erbB-3 (Homo sapiens) (UniProt P21860); test: Binding affinity to wild-type human partial length ERBB3 (G684 to A987 residues) expressed in HEK293 cells at 1 uM by Kinomescan method relative to control; format: cell-based
[12] = biological target: Fibroblast growth factor receptor 4 (Homo sapiens) (UniProt P22455); test: Binding affinity to wild-type human partial length FGFR4 (G402 to E713 residues) expressed in Escherichia coli BL21 at 1 uM by Kinomescan method relative to control
[13] = tested on: Receptor-type tyrosine-protein kinase FLT3 (Homo sapiens), P36888 [UNDEFINED MUTATION]; test: Binding affinity to human partial length FLT3 ITD mutant expressed in Escherichia coli BL21 at 1 uM by Kinomescan method relative to control
[14] = biological target: Tyrosine-protein kinase ITK/TSK (Homo sapiens) (UniProt Q08881); test: Binding affinity to wild-type human partial length ITK (R335 to L620 residues) expressed in Escherichia coli BL21 at 1 uM by Kinomescan method relative to control
[15] = tested on: Mast/stem cell growth factor receptor Kit (Homo sapiens), P10721 [V559D,V654A]; test: Binding affinity to human partial length KIT V559D/V654A double mutant (Y545 to D952 residues) expressed in Escherichia coli BL21 at 1 uM by Kinomescan method relative to control
[16] = biological target: Calcium-dependent protein kinase 1 (Plasmodium falciparum) (UniProt P62344); test: Binding affinity to wild-type Plasmodium falciparum full length CDPK1 (M1 to S524 residues) expressed in HEK293 cells at 1 uM by Kinomescan method relative to control; format: cell-based
[17] = biological target: Phosphatidylinositol 4,5-bisphosphate 3-kinase catalytic subunit beta isoform (Homo sapiens) (UniProt P42338); test: Binding affinity to wild-type human partial length PIK3CB (P118 to S1070 residues) expressed in HEK293 cells at 1 uM by Kinomescan method relative to control; format: cell-based
[18] = biological target: Phosphatidylinositol 4,5-bisphosphate 3-kinase catalytic subunit gamma isoform (Homo sapiens) (UniProt P48736); test: Binding affinity to wild-type human partial length PIK3CG (S144 to A1102 residues) expressed in HEK293 cells at 1 uM by Kinomescan method relative to control; format: cell-based
[19] = biological target: Phosphatidylinositol 4-phosphate 5-kinase type-1 alpha (Homo sapiens) (UniProt Q99755); test: Binding affinity to wild-type human full length PIP5K1A (M1 to H562 residues) expressed in Escherichia coli BL21 at 1 uM by Kinomescan method relative to control
In short: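 Kinome-wide competition binding panel run by an outside provider, with each compound tested at a single concentration. Activity is read against the kinase panel.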

[20] = biological target: Serine/threonine-protein kinase N1 (Homo sapiens) (UniProt Q16512); test: Binding affinity to wild-type human partial length PKN1 (E598 to C948 residues) expressed in Escherichia coli BL21 at 1 uM by Kinomescan method relative to control
[21] = biological target: Protein kinase C eta type (Homo sapiens) (UniProt P24723); test: Binding affinity to wild-type human partial length PRKCH (S324 to P683 residues) expressed in Escherichia coli BL21 at 1 uM by Kinomescan method relative to control
[22] = biological target: Serine/threonine-protein kinase Sgk2 (Homo sapiens) (UniProt Q9HBY8); test: Binding affinity to wild-type human partial length SGK2 (L54 to C427 residues) expressed in HEK293 cells at 1 uM by Kinomescan method relative to control; format: cell-based
[23] = biological target: BDNF/NT-3 growth factors receptor (Homo sapiens) (UniProt Q16620); test: Binding affinity to wild-type human partial length TRKB (Q547 to G838 residues) expressed in HEK293 cells at 1 uM by Kinomescan method relative to control; format: cell-based
[24] = biological target: Serine/threonine-protein kinase WNK1 (Homo sapiens) (UniProt Q9H4A3); test: Binding affinity to wild-type human partial length WNK1 (Q194 to A490 residues) expressed in HEK293 cells at 1 uM by Kinomescan method relative to control; format: cell-based
[25] = biological target: Tyrosine-protein kinase Yes (Homo sapiens) (UniProt P07947); test: Binding affinity to wild-type human partial length YES (T257 to L543 residues) expressed in Escherichia coli BL21 at 1 uM by Kinomescan method relative to control
Chain of Tyrosine-protein kinase Yes (Homo sapiens) (P07947 2-543 limits assumed): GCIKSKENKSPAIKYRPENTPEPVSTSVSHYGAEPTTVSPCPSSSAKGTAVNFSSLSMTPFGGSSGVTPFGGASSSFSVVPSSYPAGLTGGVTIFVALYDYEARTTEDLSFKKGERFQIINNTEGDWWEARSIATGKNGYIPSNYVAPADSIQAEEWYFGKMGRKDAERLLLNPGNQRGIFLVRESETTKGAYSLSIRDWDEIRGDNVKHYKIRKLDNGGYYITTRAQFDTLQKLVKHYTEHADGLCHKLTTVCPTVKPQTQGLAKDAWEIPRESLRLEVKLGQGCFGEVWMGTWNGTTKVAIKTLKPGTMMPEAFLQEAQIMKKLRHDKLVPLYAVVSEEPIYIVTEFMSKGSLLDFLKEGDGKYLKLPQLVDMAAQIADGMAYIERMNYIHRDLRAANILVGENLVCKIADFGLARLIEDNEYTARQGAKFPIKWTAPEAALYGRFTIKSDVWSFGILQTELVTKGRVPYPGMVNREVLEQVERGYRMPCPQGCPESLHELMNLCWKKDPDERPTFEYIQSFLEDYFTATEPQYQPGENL

Chain of BDNF/NT-3 growth factors receptor (Homo sapiens) (Q16620 32-822 limits assumed): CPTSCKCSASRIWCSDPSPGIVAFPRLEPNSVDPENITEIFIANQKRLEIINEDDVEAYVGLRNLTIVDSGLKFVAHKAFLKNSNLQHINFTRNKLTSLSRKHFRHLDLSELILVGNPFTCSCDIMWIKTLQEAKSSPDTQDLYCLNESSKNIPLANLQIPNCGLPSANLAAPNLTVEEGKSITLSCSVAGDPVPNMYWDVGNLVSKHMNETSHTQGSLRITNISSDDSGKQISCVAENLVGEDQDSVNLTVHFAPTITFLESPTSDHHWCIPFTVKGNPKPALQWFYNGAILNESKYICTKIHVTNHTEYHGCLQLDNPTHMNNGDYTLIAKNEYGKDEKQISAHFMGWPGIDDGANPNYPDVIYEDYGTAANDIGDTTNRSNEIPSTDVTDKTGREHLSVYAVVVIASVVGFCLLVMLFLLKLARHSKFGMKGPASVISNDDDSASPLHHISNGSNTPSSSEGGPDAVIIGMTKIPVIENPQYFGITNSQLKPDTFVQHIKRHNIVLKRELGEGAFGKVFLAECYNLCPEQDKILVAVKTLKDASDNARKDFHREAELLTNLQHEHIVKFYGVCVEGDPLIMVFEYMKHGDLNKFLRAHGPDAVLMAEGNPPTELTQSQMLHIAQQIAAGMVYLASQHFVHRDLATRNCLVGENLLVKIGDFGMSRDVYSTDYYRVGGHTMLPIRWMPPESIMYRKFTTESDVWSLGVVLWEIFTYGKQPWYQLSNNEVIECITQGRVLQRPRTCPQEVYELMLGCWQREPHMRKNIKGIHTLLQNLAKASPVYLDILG
Chain of Calcium-dependent protein kinase 1 (Plasmodium falciparum) (P62344 2-524 limits assumed): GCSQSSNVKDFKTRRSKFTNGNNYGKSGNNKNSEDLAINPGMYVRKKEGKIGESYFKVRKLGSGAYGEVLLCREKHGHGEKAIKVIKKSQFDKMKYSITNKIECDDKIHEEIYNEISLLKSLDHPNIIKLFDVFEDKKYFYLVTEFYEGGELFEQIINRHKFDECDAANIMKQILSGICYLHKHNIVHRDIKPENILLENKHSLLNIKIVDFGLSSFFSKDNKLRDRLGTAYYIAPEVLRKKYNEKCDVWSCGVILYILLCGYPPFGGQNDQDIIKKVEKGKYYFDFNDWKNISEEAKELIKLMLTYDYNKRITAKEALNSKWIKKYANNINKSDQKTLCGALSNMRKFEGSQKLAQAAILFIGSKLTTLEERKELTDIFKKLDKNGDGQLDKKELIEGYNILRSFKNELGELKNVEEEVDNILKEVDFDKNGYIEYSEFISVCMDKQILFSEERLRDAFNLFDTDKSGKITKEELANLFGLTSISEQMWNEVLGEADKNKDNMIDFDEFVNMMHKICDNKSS
Chain of Receptor-type tyrosine-protein kinase FLT3 (Homo sapiens), P36888 [UNDEFINED MUTATION] (P36888 whole entry, looked up, change not shown, the tested form may be a part): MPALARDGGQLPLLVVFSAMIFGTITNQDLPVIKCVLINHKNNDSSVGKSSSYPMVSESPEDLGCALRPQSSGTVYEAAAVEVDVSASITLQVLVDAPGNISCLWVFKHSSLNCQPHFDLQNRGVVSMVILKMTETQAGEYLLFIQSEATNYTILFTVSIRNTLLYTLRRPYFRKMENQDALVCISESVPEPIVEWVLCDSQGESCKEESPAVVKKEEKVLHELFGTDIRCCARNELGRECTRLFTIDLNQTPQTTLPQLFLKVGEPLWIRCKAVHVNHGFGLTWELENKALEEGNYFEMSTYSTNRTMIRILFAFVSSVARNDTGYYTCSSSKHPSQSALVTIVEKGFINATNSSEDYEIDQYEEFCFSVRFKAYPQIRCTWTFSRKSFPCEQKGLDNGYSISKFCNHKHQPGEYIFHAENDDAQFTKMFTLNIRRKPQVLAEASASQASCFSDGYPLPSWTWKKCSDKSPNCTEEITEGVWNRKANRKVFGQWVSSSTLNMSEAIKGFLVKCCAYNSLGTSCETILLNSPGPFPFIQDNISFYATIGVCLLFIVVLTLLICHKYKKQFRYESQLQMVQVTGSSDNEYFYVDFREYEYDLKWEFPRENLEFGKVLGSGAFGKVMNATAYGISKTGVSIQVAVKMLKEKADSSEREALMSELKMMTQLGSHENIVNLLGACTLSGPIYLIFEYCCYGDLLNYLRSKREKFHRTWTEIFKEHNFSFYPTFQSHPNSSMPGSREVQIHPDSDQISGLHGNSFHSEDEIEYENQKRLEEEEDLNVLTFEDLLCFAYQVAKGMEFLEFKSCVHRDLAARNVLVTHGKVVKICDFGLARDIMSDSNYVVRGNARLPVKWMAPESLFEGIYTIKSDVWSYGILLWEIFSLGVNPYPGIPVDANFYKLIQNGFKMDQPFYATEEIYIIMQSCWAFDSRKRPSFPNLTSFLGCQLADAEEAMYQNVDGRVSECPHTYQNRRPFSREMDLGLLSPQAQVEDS
Chain of Serine/threonine-protein kinase Sgk2 (Homo sapiens) (Q9HBY8 whole entry, the tested form may be a part): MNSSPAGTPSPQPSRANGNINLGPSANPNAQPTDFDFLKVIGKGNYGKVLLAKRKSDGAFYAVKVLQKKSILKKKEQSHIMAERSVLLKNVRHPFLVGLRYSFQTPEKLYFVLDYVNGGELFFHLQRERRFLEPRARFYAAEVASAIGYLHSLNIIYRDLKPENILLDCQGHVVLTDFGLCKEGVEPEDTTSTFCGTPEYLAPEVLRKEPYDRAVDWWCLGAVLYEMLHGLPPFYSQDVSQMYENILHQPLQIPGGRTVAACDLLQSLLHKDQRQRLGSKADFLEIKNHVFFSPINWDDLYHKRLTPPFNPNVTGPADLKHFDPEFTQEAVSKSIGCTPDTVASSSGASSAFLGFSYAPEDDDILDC
Chain of ALK tyrosine kinase receptor (Homo sapiens) (Q9UM73 19-1620 limits assumed): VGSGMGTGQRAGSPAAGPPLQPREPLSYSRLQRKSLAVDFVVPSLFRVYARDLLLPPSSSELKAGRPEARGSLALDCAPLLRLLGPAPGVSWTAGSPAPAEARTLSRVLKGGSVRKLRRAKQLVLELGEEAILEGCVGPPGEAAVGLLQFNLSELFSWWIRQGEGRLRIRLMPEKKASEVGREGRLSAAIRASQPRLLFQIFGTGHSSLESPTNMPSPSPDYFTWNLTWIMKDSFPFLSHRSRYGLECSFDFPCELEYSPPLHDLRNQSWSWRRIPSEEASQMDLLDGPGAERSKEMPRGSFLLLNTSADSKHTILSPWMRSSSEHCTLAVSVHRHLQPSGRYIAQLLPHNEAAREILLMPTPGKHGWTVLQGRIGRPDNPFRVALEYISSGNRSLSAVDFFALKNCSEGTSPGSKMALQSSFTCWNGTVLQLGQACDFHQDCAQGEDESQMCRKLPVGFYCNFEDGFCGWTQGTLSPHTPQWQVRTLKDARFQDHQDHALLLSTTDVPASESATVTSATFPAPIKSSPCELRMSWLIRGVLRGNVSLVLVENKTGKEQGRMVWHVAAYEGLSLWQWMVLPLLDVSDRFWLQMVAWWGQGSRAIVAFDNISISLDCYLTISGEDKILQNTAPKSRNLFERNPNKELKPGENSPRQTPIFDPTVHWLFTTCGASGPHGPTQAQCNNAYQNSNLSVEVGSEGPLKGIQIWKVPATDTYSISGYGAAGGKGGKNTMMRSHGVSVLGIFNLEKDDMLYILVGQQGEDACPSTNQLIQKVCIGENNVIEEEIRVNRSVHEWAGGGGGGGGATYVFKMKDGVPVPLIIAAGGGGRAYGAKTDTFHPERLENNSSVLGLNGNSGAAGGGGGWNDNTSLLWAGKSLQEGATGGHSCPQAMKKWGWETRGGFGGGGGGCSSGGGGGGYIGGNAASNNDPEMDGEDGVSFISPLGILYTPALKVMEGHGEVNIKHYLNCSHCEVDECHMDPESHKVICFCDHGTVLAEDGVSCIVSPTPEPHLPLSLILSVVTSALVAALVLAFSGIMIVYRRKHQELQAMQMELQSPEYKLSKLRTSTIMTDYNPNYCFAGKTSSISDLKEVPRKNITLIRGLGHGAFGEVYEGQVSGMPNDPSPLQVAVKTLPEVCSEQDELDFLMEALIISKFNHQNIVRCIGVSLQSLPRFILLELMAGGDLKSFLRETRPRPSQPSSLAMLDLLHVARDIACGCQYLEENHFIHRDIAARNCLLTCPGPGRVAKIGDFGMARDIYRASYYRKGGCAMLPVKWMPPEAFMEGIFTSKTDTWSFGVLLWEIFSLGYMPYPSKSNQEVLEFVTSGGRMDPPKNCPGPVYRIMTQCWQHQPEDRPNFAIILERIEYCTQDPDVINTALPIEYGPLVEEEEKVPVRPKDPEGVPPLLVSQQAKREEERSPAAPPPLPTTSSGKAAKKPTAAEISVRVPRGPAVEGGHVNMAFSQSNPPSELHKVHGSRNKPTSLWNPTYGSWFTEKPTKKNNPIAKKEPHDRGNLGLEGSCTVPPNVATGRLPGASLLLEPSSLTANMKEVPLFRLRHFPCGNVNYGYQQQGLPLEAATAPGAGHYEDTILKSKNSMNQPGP

## CCC(=O)Nc1ccc(C(=O)Nc2ccc(Nc3ncc4c(n3)N(C)c3ccc(C)cc3C(=O)N4C)cc2)cc1
[1]
  IC50: 34 µM
[2]
  Activity: 80%
[3]
  Activity: 90%
[4]
  Activity: 96%
[5]
  Activity: 83%
[6]
  Activity: 93%
[7]
  Activity: 97%
[8]
  Activity: 89%
[9]
  Activity: 65%
[10]
  Activity: 80%
[11]
  Activity: 85%
[12]
  Activity: 97%
[13]
  Activity: 94%
[14]
  Activity: 76%
[15]
  Activity: 97%
[16]
  Activity: 74%
[17]
  Activity: 50%
[18]
  Activity: 20%
[19]
  Activity: 100%
[20]
  Activity: 100%
[21]
  Activity: 100%
[22]
  Activity: 70%
[23]
  Activity: 84%
[24]
  Activity: 100%
[25]
  Activity: 83%

## C=CC(=O)Nc1ccc(C(=O)Nc2ccc(Nc3ncc4c(n3)N(C)c3ccc(C)cc3C(=O)N4C)cc2)cc1
[1]
  IC50: 37 µM
[2]
  Activity: 93%
[3]
  Activity: 92%
[4]
  Activity: 99%
[5]
  Activity: 100%
[6]
  Activity: 85%
[7]
  Activity: 100%
[8]
  Activity: 100%
[9]
  Activity: 100%
[10]
  Activity: 92%
[11]
  Activity: 81%
[12]
  Activity: 74%
[13]
  Activity: 83%
[14]
  Activity: 94%
[15]
  Activity: 91%
[16]
  Activity: 100%
[17]
  Activity: 100%
[18]
  Activity: 24%
[19]
  Activity: 100%
[20]
  Activity: 82%
[21]
  Activity: 100%
[22]
  Activity: 100%
[23]
  Activity: 100%
[24]
  Activity: 100%
[25]
  Activity: 90%
